According to ChEMBL document CHEMBL3817728, “Synthesis, Evaluation, and Mechanism Study of Novel Indole-Chalcone Derivatives Exerting Effective Antitumor Activity Through Microtubule Destabilization in Vitro and in Vivo” (J Med Chem, 2016):

How the values were obtained:
[1] = test system: A549; assay: Disruption of mitochondrial membrane potential in human A549 cells assessed as red fluorescence intensity at 1 nM after 24 hrs by JC1 staining-based flow cytometric method (reference value: 99.2%); format: functional
[2] = test system: A549; assay: Disruption of mitochondrial membrane potential in human A549 cells assessed as green fluorescence intensity at 10 nM after 24 hrs by JC1 staining-based flow cytometric method (reference value: 0.02%); format: functional
[3] = Half life in Sprague-Dawley rat liver microsomes in presence of NADPH regenerating system by HPLC method; format: ADME
Procedure, shortened: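 Compound incubated with rat liver microsomes at 37 °C in buffer containing an NADPH regenerating system, sampled over time up to 3 h. Remaining parent compound was measured by HPLC and half-life derived.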

[4] = test system: A549; assay: Antitumor activity against human A549 cells xenografted in BALB/c nude mouse assessed as tumor growth inhibition at 30 mg/kg, ip administered every other day for 1 month measured every other day post dose relative to vehicle-treated control; format: functional; conditions: read-out: TGI
[5] = test system: A549; assay: Cytotoxicity against human A549 cells assessed as cell viability after 48 hrs by MTT assay; format: functional, cell-based; conditions: A549, 48 h
Procedure, shortened: (§1)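 Cancer cell lines treated with compound for 48 h, and viability read by MTT assay. IC50 given as mean ± SD from at least three independent experiments.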

[6] = Cytotoxicity against human Bel7402 cells assessed as cell viability after 48 hrs by MTT assay; format: functional, cell-based; conditions: Bel-7402, 48 h; procedure, shortened: as §1
[7] = Selectivity ratio of IC50 for human MCF10A cells to IC50 for human A549 cells; format: ADME, cell-based; conditions: MCF10A cells versus A549 cells, read-out: Ratio IC50
Procedure, shortened: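 Selectivity ratio = IC50 in normal cells / IC50 in A549; IC50 values mean ± SE from dose-response curves of at least three independent experiments. HUVECs kept quiescent in endothelial cell medium with 0.5% fetal calf serum, no growth factor.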

[8] = test system: HCT-8; assay: Resistance index, ratio of IC50 for human HCT8/VCT cells to IC50 for human HCT8 cells; format: functional
[9] = Cytotoxicity against human A549/CDDP cells assessed as growth inhibition after 48 hrs by MTT assay; format: functional, cell-based; conditions: A549, 48 h
Procedure, shortened: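 Drug-resistant lines were tested by a 48 h MTT viability assay. IC50 was derived from dose-response curves and reported as mean ± SE of at least three independent experiments.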

[10] = test system: A549; assay: Induction of apoptosis in human A549 cells assessed as viable cells at 1 nM after 24 hrs by annexin V-FITC/propidium iodide staining-based flow cytometric method (reference value: 98.9%); format: functional; conditions: A549, 24 h, read-out: Activity
Procedure, shortened: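 A549 cells exposed 24 h or 48 h at indicated concentrations, then trypsinized, harvested and stained with Annexin V-FITC and PI; flow cytometry quadrants scored as necrotic (upper left), late apoptotic (upper right), live (bottom left) and early apoptotic (bottom right). Five independent experiments, representative shown.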

For `COc1ccc2c(/C=C(\C)C(=O)c3cc(OC)c(OC)c(OC)c3)c[nH]c2c1`, the Activity [1] was 97.2%, the Activity [2] was 57.2% and the half-life [3] was 2.62 h. The inhibition in vivo at 30 mg/kg [4] was 66.1%, the IC50 [5] was 3 nM and the IC50 [6] was 9 nM. For the same molecule, the selectivity ratio [7] was 891, the “Ratio IC50” value [8] was 0.42 and the IC50 [9] was 4 nM. The viability at 0.001 µM [10] was 83.7%.
